Test results taken from ChEMBL document CHEMBL3352130, “Bioactive clerodane diterpenoids from the twigs of Casearia balansae” (J Nat Prod, 2014).
Converted amounts (≈) assume the structure as drawn. The source made the active and inactive calls. The calls are words filed in the database; no cut-off is given here.

Assays:
[1] = test system: PC-12; assay: Stimulation of NGF-mediated neurite outgrowth in rat PC12 cells incubated for 96 hrs by phase contrast microscopy; assay type: functional, cell-based; details: for EC50: PC-12, 96 h
How it was run: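 PC12 cells cultured and dissociated with EGTA as above, then plated on poly-L-lysine at 3 × 10^4 cells/well. After 24 h, exposed for 96 h to 20 ng/mL NGF plus graded compound concentrations in 1% FBS/1% HS. Phase-contrast count of cells with neurites ≥ soma diameter, as % of ≥100 cells per field (3 fields/well, 6 wells/sample). Triplicate runs. EC50 from linear or nonlinear concentration–response regression.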

[2] = test system: PC-12; assay: Induction of neurite outgrowth in rat PC12 cells incubated for 96 hrs by phase contrast microscopy; assay type: functional, cell-based
How it was run: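 PC12 cells grown at 37 °C in DMEM with 5% FBS and 5% horse serum, then dissociated with 1 mM EGTA in PBS for 15 min. Seeded at 3 × 10^4 cells/well on poly-L-lysine. After 24 h, switched to 1% FBS/1% HS with test compounds at various concentrations and no NGF, for 96 h. NGF 100 ng/mL served as positive control. Neurite-bearing cells: process ≥ cell-body diameter, as % of ≥100 cells × 3 fields × 6 wells. Triplicate.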

Structure (SMILES): C=CC(=C)CC[C@]1(C)[C@H](C)C[C@H](OC)[C@@]23C(=C[C@@H](OC(C)=O)C[C@@H]12)[C@@H](OC)O[C@H]3OC(C)=O
- Activity [1]: Dose-dependent effect
- EC50 [1]: 2.4 µg/mL (≈ 5.19 µM)
- Activity [2]: inactive

Structure (SMILES): C=CC(=C)CC[C@]1(C)[C@H](C)C[C@H](OC)[C@@]23C(=C[C@H](OC(=O)C(C)CC)C[C@@H]12)[C@@H](OC)O[C@H]3OC(C)=O (stereo partly specified)
- Activity [1]: Dose-dependent effect
- EC50 [1]: 4 µg/mL (≈ 7.93 µM)
- Activity [2]: inactive

Structure (SMILES): C=CC(=C)CC[C@]1(C)[C@H](C)C[C@H](OC)[C@@]23C(=CC(=O)C[C@@H]12)[C@@H](OC(C)=O)O[C@H]3OC(C)=O
- Activity [1]: Dose-dependent effect
- EC50 [1]: 2.5 µg/mL (≈ 5.6 µM)
- Activity [2]: inactive

Structure (SMILES): C=CC(=C)CC[C@]1(C)[C@H](C)CC[C@@]23C(=CC(=O)C[C@@H]12)[C@@H](OC(=O)CCC)O[C@H]3OC(C)=O
- Activity [1]: inactive
- Activity [2]: inactive

Structure (SMILES): C=CC(=C)CC[C@]1(C)[C@H](C)C[C@H](OC)[C@@]2(C=O)C(C=O)=C[C@H](OC(=O)C(C)CC)C[C@@H]12 (stereo partly specified)
- Activity [1]: inactive
- Activity [2]: inactive

Structure (SMILES): C=CC(=C)CC[C@]1(C)[C@H]2C[C@H](OC(=O)C(C)CC)C=C3[C@H](OC)O[C@H](OC(C)=O)[C@@]32[C@H](O)C[C@@H]1C (stereo partly specified) [CASEAMEMBRIN B]
- Activity [1]: Dose-dependent effect
- EC50 [1]: 7.5 µg/mL (≈ 15.3 µM)
- Activity [2]: inactive

Structure (SMILES): C=CC(=C)CC[C@]1(C)[C@H](C)CC[C@@]23[C@H](OC(C)=O)O[C@H](OC(C)=O)[C@@H]2CC(=O)C[C@@H]13
- Activity [1]: inactive
- Activity [2]: inactive

Structure (SMILES): C=CC(=C)CC[C@]1(C)[C@H](C)CC[C@@]23C(=C[C@H](OC(=O)C(C)CC)C[C@@H]12)[C@@H](OC(=O)CCC)O[C@H]3OC(C)=O (stereo partly specified)
- Activity [1]: inactive
- Activity [2]: inactive

Structure (SMILES): C=CC(=C)CC[C@]1(C)[C@H](C)C[C@H](OC)[C@@]23C(=C[C@H](OC(=O)CCC)C[C@@H]12)[C@@H](OC(=O)CCC)O[C@H]3OC(C)=O
- Activity [1]: Dose-dependent effect
- EC50 [1]: 20.2 µg/mL (≈ 36.9 µM)
- Activity [2]: inactive

Structure (SMILES): C=CC(=C)CC[C@]1(C)[C@H](C)C[C@H](OC)[C@@]23C(=C[C@H](OC(=O)C(C)CC)C[C@@H]12)[C@@H](OC(=O)CCC)O[C@H]3OC(C)=O (stereo partly specified)
- Activity [1]: Dose-dependent effect
- EC50 [1]: 12.7 µg/mL (≈ 22.6 µM)
- Activity [2]: inactive
